≈ marks a conversion by molar mass, not a printed value.
Experiments:
[1] = Solubility of the compound in phosphate buffer at pH 6.4; format: physicochemical
Procedure, shortened: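 Solubility of parent compounds and prodrugs measured in 50 mM phosphate buffer, pH 6.4.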

Rattus norvegicus [2] = experiment: Antiobesity activity in DIO Sprague-Dawley rat model assessed as reduction in body weight at 0.03 mg/kg, po qd for 28 days relative to vehicle control; format: functional; design: scale not given: the % may be the effect or the level left
Procedure, shortened: (§1)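 Obese male SD rats on diet-induced obesity, 8/group, dosed orally once daily for 28 days with phosphate prodrug (0.03–3 mg/kg parent) in 14% propylene glycol/1% Tween/85% water; rimonabant 10 mg/kg control; pair-fed groups matched to 1 and 3 mg/kg intake; body weight and food measured daily, % change versus vehicle.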

Rattus norvegicus [3] = experiment: Antiobesity activity in DIO Sprague-Dawley rat model assessed as reduction in body weight at 0.1 mg/kg, po qd for 28 days relative to vehicle control; format: functional; design: scale not given: the % may be the effect or the level left; procedure, shortened: as §1
Rattus norvegicus [4] = experiment: Antiobesity activity in DIO Sprague-Dawley rat model assessed as reduction in body weight at 0.3 mg/kg, po qd for 28 days relative to vehicle control; format: functional; design: scale not given: the % may be the effect or the level left; procedure, shortened: as §1
Rattus norvegicus [5] = experiment: Antiobesity activity in DIO Sprague-Dawley rat model assessed as reduction in body weight at 1 mg/kg, po qd for 28 days relative to vehicle control; format: functional; design: scale not given: the % may be the effect or the level left; procedure, shortened: as §1
Rattus norvegicus [6] = experiment: Antiobesity activity in DIO Sprague-Dawley rat model assessed as reduction in body weight at 3 mg/kg, po qd for 28 days relative to vehicle control; format: functional; design: scale not given: the % may be the effect or the level left; procedure, shortened: as §1
[7] = Cmax in dog at 10 mg/kg, po; format: ADME, organism-based, Canis lupus familiaris; design: dose 10 mg/kg, route oral; settings: in vivo
Procedure, shortened: (§2)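 Rats, dogs and cynomolgus monkeys, n = 3: parent 1 mg/kg i.v. in PEG400:DMAC:water (70:5:25), or phosphate prodrug 10 mg/kg oral in Methocel:Tween80:water (0.5:0.1:99.4); plasma parent compound, Cmax, Tmax, AUC0-∞, half-life, clearance, Vss and bioavailability derived.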

Rattus norvegicus [8] = experiment: Antiobesity activity in DIO Sprague-Dawley rat model assessed as reduction in caloric intake at 0.03 mg/kg, po qd for 28 days relative to vehicle control; format: functional; design: scale not given: the % may be the effect or the level left; procedure, shortened: as §1
Rattus norvegicus [9] = experiment: Antiobesity activity in DIO Sprague-Dawley rat model assessed as reduction in caloric intake at 0.1 mg/kg, po qd for 28 days relative to vehicle control; format: functional; design: scale not given: the % may be the effect or the level left; procedure, shortened: as §1
Rattus norvegicus [10] = experiment: Antiobesity activity in DIO Sprague-Dawley rat model assessed as reduction in caloric intake at 0.3 mg/kg, po qd for 28 days relative to vehicle control; format: functional; design: scale not given: the % may be the effect or the level left; procedure, shortened: as §1
Rattus norvegicus [11] = experiment: Antiobesity activity in DIO Sprague-Dawley rat model assessed as reduction in caloric intake at 1 mg/kg, po qd for 28 days relative to vehicle control; format: functional; design: scale not given: the % may be the effect or the level left; procedure, shortened: as §1
Rattus norvegicus [12] = experiment: Antiobesity activity in DIO Sprague-Dawley rat model assessed as reduction in caloric intake at 3 mg/kg, po qd for 28 days relative to vehicle control; format: functional; design: scale not given: the % may be the effect or the level left; procedure, shortened: as §1
[13] = Plasma concentration in DIO Sprague-Dawley rat assessed as parent compound level at 0.3 mg/kg, po for 28 days measured after 2 hrs; format: ADME, organism-based
Procedure, shortened: (§3)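 Obese male DIO SD rats, 8/group, dosed orally once daily for 28 days with phosphate prodrug at 0.03–3 mg/kg. Vehicle 14% propylene glycol/1% Tween/85% water. Body weight and food intake recorded daily. Parent plasma levels at 2 and 24 h; prodrug detection limit <2 nM. Histopathology for biliary toxicity at study end.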

[14] = Plasma concentration in DIO Sprague-Dawley rat assessed as parent compound level at 3 mg/kg, po for 28 days measured after 2 hrs; format: ADME, organism-based; procedure, shortened: as §3
[15] = Plasma concentration in DIO Sprague-Dawley rat assessed as parent compound level at 0.3 mg/kg, po for 28 days measured after 24 hrs; format: ADME, organism-based; procedure, shortened: as §3
Rattus norvegicus [16] = experiment: Toxicity in DIO Sprague-Dawley rat assessed as biliary lesion at 0.03 to 3 mg/kg, po administered once daily for 28 days by histophalogy analysis; format: organism-based; settings: in vivo, 672 h; procedure, shortened: as §3
Rattus norvegicus [17] = experiment: Antiobesity activity in once daily orally dosed DIO Sprague-Dawley rat model assessed as reduction in caloric measured after 28 days relative to vehicle control; format: functional, organism-based; procedure, shortened: as §1
[18] = biological target: Melanin-concentrating hormone receptor 1 (Homo sapiens, UniProt Q99705); experiment: Binding affinity to MCHR1 (unknown origin)
[19] = Protein binding in DIO rat plasma assessed as unbound fraction; format: ADME, cell-free
Procedure, shortened: (§4)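 Plasma protein binding reported as % free drug in rat, DIO rat, dog, cynomolgus monkey, rabbit and human plasma.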

[20] = Protein binding in dog plasma assessed as unbound fraction; format: ADME, cell-free, Canis lupus familiaris; procedure, shortened: as §4
[21] = Protein binding in cynomolgus monkey plasma assessed as unbound fraction; format: ADME, cell-free, Macaca fascicularis; procedure, shortened: as §4
[22] = Protein binding in rabbit plasma assessed as unbound fraction; format: ADME, cell-free, Oryctolagus cuniculus; procedure, shortened: as §4
[23] = Cmax in rat at 10 mg/kg, po; format: ADME, organism-based; design: dose 10 mg/kg, route oral; settings: in vivo; procedure, shortened: as §2
[24] = Cmax in cynomolgus monkey at 10 mg/kg, po; format: ADME, organism-based, Macaca fascicularis; design: dose 10 mg/kg, route oral; settings: in vivo; procedure, shortened: as §2
[25] = Tmax in rat at 10 mg/kg, po; format: ADME, organism-based; settings: in vivo
Procedure, shortened: (§5)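 Full PK in rat, dog and cynomolgus monkey. Oral arm: phosphate prodrug at 10 mg/kg parent-equivalent in Methocel:Tween80:water (0.5:0.1:99.4). Intravenous arm: parent at 1 mg/kg in PEG400:DMAC:water (70:5:25). n = 3 per species; individual Tmax values reported for dog and monkey.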

[26] = Tmax in dog at 10 mg/kg, po; format: ADME, organism-based, Canis lupus familiaris; settings: in vivo; procedure, shortened: as §5
[27] = Tmax in cynomolgus monkey at 10 mg/kg, po; format: ADME, organism-based, Macaca fascicularis; settings: in vivo; procedure, shortened: as §5
[28] = AUC in rat at 10 mg/kg, po; format: ADME, organism-based; settings: in vivo; procedure, shortened: as §2
[29] = AUC in dog at 10 mg/kg, po; format: ADME, organism-based, Canis lupus familiaris; settings: in vivo; procedure, shortened: as §2
[30] = AUC in cynomolgus monkey at 10 mg/kg, po; format: ADME, organism-based, Macaca fascicularis; settings: in vivo; procedure, shortened: as §2
[31] = Oral bioavailability in rat at 10 mg/kg; format: ADME, organism-based; settings: in vivo; procedure, shortened: as §5
[32] = Oral bioavailability in dog at 10 mg/kg; format: ADME, organism-based, Canis lupus familiaris; settings: in vivo; procedure, shortened: as §5
[33] = Oral bioavailability in cynomolgus monkey at 10 mg/kg; format: ADME, organism-based, Macaca fascicularis; settings: in vivo; procedure, shortened: as §5
Rattus norvegicus [34] = experiment: Toxicity in rat assessed as hepatobiliary lesions up to 100 mg/kg administered for 30 days; format: organism-based; settings: in vivo, 720 h
Procedure, shortened: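 Rats dosed daily with the phosphate prodrug for 30 days at up to 100 mg/kg; hepatobiliary lesions examined.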

[35] = Plasma concentration in DIO Sprague-Dawley rat assessed as parent compound level at 3 mg/kg, po for 28 days measured after 24 hrs

Melanin-concentrating hormone receptor 1, sequence (Q99705 whole entry): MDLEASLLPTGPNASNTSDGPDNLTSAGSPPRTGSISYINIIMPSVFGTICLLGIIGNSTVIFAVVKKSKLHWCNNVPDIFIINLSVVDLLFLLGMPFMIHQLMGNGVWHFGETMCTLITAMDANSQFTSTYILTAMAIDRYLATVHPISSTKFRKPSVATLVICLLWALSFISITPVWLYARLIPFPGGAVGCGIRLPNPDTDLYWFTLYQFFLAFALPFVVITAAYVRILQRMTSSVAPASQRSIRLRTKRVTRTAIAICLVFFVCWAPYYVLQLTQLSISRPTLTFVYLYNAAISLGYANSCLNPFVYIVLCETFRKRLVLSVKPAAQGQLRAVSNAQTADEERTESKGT

Work on `COc1cc(-n2cnc3cc(-c4ccc(Cl)cc4)sc3c2=O)ccc1OCC1(OP(=O)(O)O)CC(F)(F)C1` yielded a solubility [1] of 4 µg/mL (≈ 6.84 µM), an Activity (Rattus norvegicus [2]) of 1.7% and an Activity (Rattus norvegicus [3]) of 3.2%. The Activity (Rattus norvegicus [4]) was 5%, the Activity (Rattus norvegicus [5]) was 6.6% and the Activity (Rattus norvegicus [6]) was 7.8%. The Cmax [7] was 1200 nM, the Activity (Rattus norvegicus [8]) was 6.5% and the Activity (Rattus norvegicus [9]) was 10.5%. The Activity (Rattus norvegicus [10]) was 12.8%, the Activity (Rattus norvegicus [11]) was 14.5% and the Activity (Rattus norvegicus [12]) was 14.7%. It also gave a concentration at 2 h [13] of 2000 nM, a concentration at 2 h [14] of 13500 nM and a concentration at 24 h [15] of 1200 nM. For the same compound, the Activity (Rattus norvegicus [16]) was “Non-Toxic”, the inhibition (Rattus norvegicus [17]) was “Dose-dependent effect” and the Ki [18] was 2920 nM. For the same compound, the Fu [19] was 0.1%, the Fu [20] was 0.3% and the Fu [21] was 0.4%. It also gave a Fu [22] of 0.2%, a Cmax [23] of 4000 nM and a Cmax [24] of 1200 nM. The Tmax [25] was 6.7 h, the Tmax [26] was 9.3 h and the Tmax [27] was 10.7 h. The AUC [28] was 107 µM·h, the AUC [29] was 15.3 µM·h and the AUC [30] was 87 µM·h. The bioavailability [31] was 54%, the bioavailability [32] was 33% and the bioavailability [33] was 46%. For the same compound, the Activity (Rattus norvegicus [34]) was “Non-Toxic” and the concentration at 24 h [35] was 14400 nM.

From ChEMBL document CHEMBL3856239, “Synthesis and Antiobesity Properties of 6-(4-Chlorophenyl)-3-(4-((3,3-difluoro-1-hydroxycyclobutyl)methoxy)-3-methoxyphenyl)thieno[3,2-d]pyrimidin-4(3H)-one (BMS-814580): A Highly Efficacious Melanin Concentrating Hormone Receptor 1 (MCHR1) Inhibitor” (J Med Chem, 2016)
